Assay results as given in the RNAGym collection of RNA variant scans (doi:10.1126/science.aae0568).
Variants at the floor of the assay were thinned out.

B1: tRNA (parent)
chain: GUUCCGUUGGCGUAAUGGUAACGCGUCUCCCUCCUAAGGAGAAGACUGCGGGUUCGAGUCCCGUACGGAACG

Variants of: B1
Experiment: yeast fitness relative to wild type (ratio to wild type); higher = fitter; tRNA-Arg(CCU), competitive growth, 37 C, YPD
In short: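 Changes in genotype frequencies gave Darwinian fitness relative to wild type. Frequencies were read by 100-nucleotide paired-end sequencing of gene amplicons before and after pooled Saccharomyces cerevisiae strains, carrying tRNA-Arg(CCU) gene variants at the native locus, were competed in YPD at 37°C for 24 hours in six replicates. A genotype was kept only with ≥ 100 starting reads, and estimates < 0.5 were set to 0.5.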
With C4G U8G G9A C11U C34G C61A the yeast fitness was ≤ 0.5. For C4U A15C A43U, the yeast fitness was ≤ 0.5. With C4G U19C A43G A45C C46U the yeast fitness was ≤ 0.5. For C4U A20U A40U G56C, the yeast fitness was ≤ 0.5. C4G U8G C60A U64A C66U gave a yeast fitness of 0.711. C4U A21G C46A A70U showed a yeast fitness of 0.76. With C4U A20U C29G C49G G63C the yeast fitness was ≤ 0.5. With C4U C5G A37C G58A C62U the yeast fitness was ≤ 0.5. With C4U A42U C61A A65C the yeast fitness was ≤ 0.5. With C4U A36U G68A the yeast fitness was ≤ 0.5. In the case of C4U A20C, the yeast fitness is reported as 1.03. For C4U C5A A21G A43U C46U G51C C55U A65C, the yeast fitness was ≤ 0.5. C4U C5U A36U gave a yeast fitness of 0.625. C4U A20U C27G C30G A43G A65C G68C showed a yeast fitness of 0.639. C4U A36C C49U G58A showed a yeast fitness of 0.612. C4U A43C G51A G68U showed a yeast fitness of 0.623. Variant C4U A70U has a yeast fitness of 1.02. C4U A70C showed a yeast fitness of 0.989. For C4U A45G A57C, the yeast fitness was 0.585. In the case of C4G U8G A21C, the yeast fitness is reported as ≤ 0.5. With C4G U13C G39C the yeast fitness was ≤ 0.5. With C4G U8G C27G G48C the yeast fitness was ≤ 0.5. With C4U C5G A15U C22G C30U U53G G58A U59A the yeast fitness was 0.603. In the case of C4U A21C C27U G63A A65G, the yeast fitness is reported as ≤ 0.5. In the case of C4U A15G G23C A37U A65U, the yeast fitness is reported as 0.57. For C4U A15C A37G A40G G68U, the yeast fitness was ≤ 0.5. For C4U A20G C27A G52A, the yeast fitness was ≤ 0.5. For C4G U16C G44A G48A G50C A57U, the yeast fitness was ≤ 0.5. In the case of C4U C5G C60G, the yeast fitness is reported as ≤ 0.5. With C4U A45C C60G A69G the yeast fitness was ≤ 0.5. For C4U A14U A43U G68A, the yeast fitness was ≤ 0.5. C4U C11U A65U showed a yeast fitness of 0.669. With C4U A21C C24U G38A the yeast fitness was ≤ 0.5. C4G U35A U54C C61G gave a yeast fitness of 0.765. In the case of C4U A43G C46U, the yeast fitness is reported as 0.994. C4G U13C A70G gave a yeast fitness of 0.618. C4U A20G A45U C61U C62G gave a yeast fitness of 0.53. For C4G U19A A37U A42G A65C G67A, the yeast fitness was ≤ 0.5. For C4U C11A C27A C62A, the yeast fitness was ≤ 0.5. In the case of C4U A40G C60G, the yeast fitness is reported as 0.544. With C4G U28A C33G the yeast fitness was ≤ 0.5. For C4U C11G C34U C60A, the yeast fitness was ≤ 0.5. In the case of C4U A36G G44C C49U, the yeast fitness is reported as 0.631. Work on C4U A37G C46U yielded a yeast fitness of 0.54. With C4U C5A U13A C31U C34U C55A G58A the yeast fitness was ≤ 0.5. For C4G U19C U47A C49U G68C, the yeast fitness was ≤ 0.5. With C4U C5A C33U C66U the yeast fitness was ≤ 0.5. For C4U A15C C30G A69U, the yeast fitness was ≤ 0.5. In the case of C4U A15C C30G A69C, the yeast fitness is reported as ≤ 0.5. Variant C4U C5G C29U has a yeast fitness of 0.541. Work on C4U A42U C49G yielded a yeast fitness of 0.543. Work on C4U C11A U28A C31U G51C yielded a yeast fitness of 0.622. For C4U C11G C24A C29U, the yeast fitness was ≤ 0.5. Work on C4U A45U C66U yielded a yeast fitness of 0.656. For C4U A14U G39A C49G, the yeast fitness was ≤ 0.5. In the case of C4U C11A A37C A57G, the yeast fitness is reported as ≤ 0.5. With C4U A36U C55A the yeast fitness was 0.659. For C4U A21C A42G, the yeast fitness was ≤ 0.5. C4G U26C C46U gave a yeast fitness of 0.702. In the case of C4U A15U A42C U47A A65G, the yeast fitness is reported as ≤ 0.5. Variant C4G U53A has a yeast fitness of 0.594. In the case of C4G U54C, the yeast fitness is reported as 0.886. For C4G U54G, the yeast fitness was 0.626. C4G U54A showed a yeast fitness of 0.572. For C4U A21C U59C, the yeast fitness was ≤ 0.5. C4U A20C A40U C55G gave a yeast fitness of 0.578. With C4G U28A G39A the yeast fitness was ≤ 0.5. With C4G U53A G56A the yeast fitness was ≤ 0.5. In the case of C4U A37C C49U C60G, the yeast fitness is reported as ≤ 0.5. With C4U A36G G39A G67A the yeast fitness was ≤ 0.5. Variant C4U A65C G68A has a yeast fitness of 1.03. With C4U C11G A45U C49U C61G the yeast fitness was ≤ 0.5. With C4U A15C G51C the yeast fitness was ≤ 0.5. With C4U A15C G51A the yeast fitness was ≤ 0.5. Variant C4U A20U A40U has a yeast fitness of 0.646. With C4U A20C C49U C61A the yeast fitness was ≤ 0.5. Variant C4U A15G U16C has a yeast fitness of 0.728. For C4U C11A A42G G48C G63U G67A, the yeast fitness was ≤ 0.5. C4U A65C A70G gave a yeast fitness of 0.75. In the case of C4U C5A U13A C31U C34U C66U, the yeast fitness is reported as ≤ 0.5. In the case of C4U A40U C66U, the yeast fitness is reported as 0.762. In the case of C4U C11U A15G, the yeast fitness is reported as 0.713. For C4G U8G G18C C49U G58A G67A, the yeast fitness was ≤ 0.5. With C4U A14C C29U A65G the yeast fitness was 0.765. With C4U A37C G50C the yeast fitness was ≤ 0.5. In the case of C4U C11U A45C G48A G56C, the yeast fitness is reported as ≤ 0.5. For C4G U16C A70C, the yeast fitness was 0.709. For C4G U54G C62A, the yeast fitness was 0.579. Variant C4U A37U has a yeast fitness of 0.676. In the case of C4U A14C, the yeast fitness is reported as 0.749. For C4G U26C G50A, the yeast fitness was ≤ 0.5. C4G U16C C27G A40G G48A A57C gave a yeast fitness of 0.572. With C4G U19C C22G G50A A57C the yeast fitness was ≤ 0.5. For C4U A36U G52A, the yeast fitness was ≤ 0.5. In the case of C4U C11G C49U C61A, the yeast fitness is reported as ≤ 0.5. For C4U C11G C22G C55G G63C, the yeast fitness was ≤ 0.5. With C4G U13A A21C U35A A65C the yeast fitness was ≤ 0.5. For C4G U16C G44A G48A G50C, the yeast fitness was 0.511. Work on C4U A37G A45U yielded a yeast fitness of 0.707. For C4U A36G A69C, the yeast fitness was 0.8. For C4G U13C A45U G56C, the yeast fitness was ≤ 0.5. For C4U C11A U26G G50C, the yeast fitness was 0.536. Variant C4U C5U C46G has a yeast fitness of 0.515. In the case of C4U C11G G18A G23C U47G G50A, the yeast fitness is reported as ≤ 0.5. In the case of C4U C11G C66A, the yeast fitness is reported as ≤ 0.5. Variant C4U A43C G67A has a yeast fitness of 0.733. C4U A57G C61U gave a yeast fitness of 0.675. In the case of C4U A42C A69U, the yeast fitness is reported as 0.633. With C4U C11U A15G C34U the yeast fitness was ≤ 0.5. Work on C4U C5A C60A C62U U64C G68A A69C yielded a yeast fitness of 0.579. In the case of C4U A21C C24U G38A G63C, the yeast fitness is reported as ≤ 0.5. Work on C4G U35C G39A C62A yielded a yeast fitness of 0.511. For C4U A15C C30G, the yeast fitness was ≤ 0.5. Variant C4U A40G C62U has a yeast fitness of 0.667. With C4U C5G the yeast fitness was 0.95. In the case of C4G U13C G23U G48C G50A, the yeast fitness is reported as ≤ 0.5. With C4G U28C C55U the yeast fitness was ≤ 0.5. In the case of C4U A15G C22U A69U, the yeast fitness is reported as ≤ 0.5. In the case of C4U A37C G48C G50C, the yeast fitness is reported as ≤ 0.5. With C4U C5G G10A C24U A36C G56A the yeast fitness was 0.651. For C4G U19A C31G, the yeast fitness was ≤ 0.5. In the case of C4U C11A C29U C49A, the yeast fitness is reported as ≤ 0.5. With C4U A45G C61G A65C A70U the yeast fitness was ≤ 0.5. C4U A40U showed a yeast fitness of 0.898. With C4U A40C the yeast fitness was 0.835. With C4U C5U G18A G25A C33U G48A G52A A69U the yeast fitness was ≤ 0.5. In the case of C4U A36U A40C G68A, the yeast fitness is reported as ≤ 0.5. In the case of C4G U32G A69C, the yeast fitness is reported as ≤ 0.5. For C4G U13A A43G C46G, the yeast fitness was ≤ 0.5. For C4G U19A C29G G41A C46U U54C C60A, the yeast fitness was 0.737. In the case of C4U A36U U47C, the yeast fitness is reported as ≤ 0.5. With C4U C11G C34U C55A A65U A70G the yeast fitness was ≤ 0.5. In the case of C4U C11U, the yeast fitness is reported as 0.969. Work on C4U C11G yielded a yeast fitness of 0.692. For C4U C11A, the yeast fitness was 0.61. With C4U A15C C29U U54C C61G G63A the yeast fitness was ≤ 0.5. For C4U C11A A37C C49U C60G A70C, the yeast fitness was ≤ 0.5. In the case of C4U A20U G50A G52A C60U C61G, the yeast fitness is reported as ≤ 0.5. Variant C4U C11G C29A has a yeast fitness of 0.597. With C4U A57C C61U A70U the yeast fitness was ≤ 0.5. For C4G U13C C60G A65U, the yeast fitness was ≤ 0.5. For C4G U47C, the yeast fitness was 0.865. With C4G U47A the yeast fitness was 0.854. With C4U C5G C34U U54A G67U the yeast fitness was ≤ 0.5. For C4U C5U G12A A21C C27U, the yeast fitness was ≤ 0.5. In the case of C4G U47A G68A, the yeast fitness is reported as ≤ 0.5. With C4G U19C G48C A69C the yeast fitness was 0.602. In the case of C4G U28G C30A A42G A43C C61G, the yeast fitness is reported as ≤ 0.5. C4U A37U C49U showed a yeast fitness of 0.563. In the case of C4U A15C G17A G18A A36C C55U C66A, the yeast fitness is reported as ≤ 0.5. For C4U A15C C34G A43C A65U, the yeast fitness was ≤ 0.5. In the case of C4U A21G U47C A70G, the yeast fitness is reported as ≤ 0.5. In the case of C4U C11G C55U G58A, the yeast fitness is reported as ≤ 0.5. For C4U C11A A70G, the yeast fitness was ≤ 0.5. For C4U C11U G25C G41A A57C G58A, the yeast fitness was ≤ 0.5. In the case of C4U A42C G63C, the yeast fitness is reported as 0.522. For C4U A21U U35C G50C, the yeast fitness was ≤ 0.5. In the case of C4U A14C G51C, the yeast fitness is reported as ≤ 0.5. Variant C4U A45U A69C has a yeast fitness of 0.79. Variant C4U A45U A69U has a yeast fitness of 0.827. With C4U A14U A36U the yeast fitness was 0.545. In the case of C4G U16C C31U A70C, the yeast fitness is reported as ≤ 0.5. For C4U A14G C30G A36U, the yeast fitness was ≤ 0.5. In the case of C4U A14G A15C G63C, the yeast fitness is reported as ≤ 0.5. With C4U C11G A42G C49U A70U the yeast fitness was ≤ 0.5. In the case of C4U A40G A42G A57C C66U, the yeast fitness is reported as ≤ 0.5. C4G U35A gave a yeast fitness of 0.772.
